# Compound activity from PubChem BioAssay.
# In the library only some 1.3% were active in any assay of this set; here they are far more common.
# RAD54 branch – inhibitors of human RAD54 branch migration, primary screen, biochemical, fluorescence, single point. inhibition, % at 10.4 µM. actives 0.14% (n = 360,000). RAD54 Holliday junction branch migration, FAM/BHQ fluorescence. AID 602329, 2012;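 active = mean normalized replicate activity at least 40 and at least half of replicates scoring 40 or more; inconclusive = only one of the two criteria met; inactive = mean below 40 and under half of replicates reaching 40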;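 also: inhibitors cause a drop in the FAM fluorescence signal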
# GSIS activator – GLuc luminescence reporter in INS-1E cells, primary screen for activators of glucose-dependent secretion of insulin | INS-1E GLuc reporter insulin secretion, 2-3 h | activation, % at 16.6 µM | actives 0.61% (n = 370,000);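 active = lowest replicate activation of at least 40%, so every replicate reaches that level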
# S100A4 inh HTS – inhibitors of S100A4-myosin IIA peptide binding, primary screen, biochemical, fluorescence polarization, TAMRA-MyoIIA peptide. inhibition, % at 10.7 µM. actives 0.14% (n = 360,000). AID 652163, 2013. Protein S100-A4 (Homo sapiens), P26447;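 active = mean inhibition of at least 70% across replicates, with every replicate also reaching that level; inconclusive = mean inhibition reaches 70% but some replicates fall short; inactive = mean inhibition below 70%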
#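 Test system: S100A4 monomer protein; Medium: HEPES pH 7.2 with CaCl2, KCl, NaCl, DTT, Triton; Probe or stimulus: TAMRA-labelled myosin IIA heavy-chain peptide probe, 5 nM; Doses: one dose per compound; Times: polarization read 5 min after assay mix addition, stable 5–60 min; Benchmarks: neutral control DMSO, positive control TFP.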
# AF4-AF9 inh – inhibitors of AF4 peptide binding to AF9, primary screen, biochemical, AlphaScreen, biotin-AF4 peptide, FLAG-AF9, single point; inhibition, % at 10 µM; AID 651704, 2012; actives 0.47% (n = 350,000); Protein AF-9 (Homo sapiens), P42568;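 active = every replicate reaching a set inhibition limit, whatever the replicate mean, cut at about 25% in these data; inconclusive = mean inhibition reaches that limit but some replicates miss it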
# Target sequence (P42568 whole entry, looked up): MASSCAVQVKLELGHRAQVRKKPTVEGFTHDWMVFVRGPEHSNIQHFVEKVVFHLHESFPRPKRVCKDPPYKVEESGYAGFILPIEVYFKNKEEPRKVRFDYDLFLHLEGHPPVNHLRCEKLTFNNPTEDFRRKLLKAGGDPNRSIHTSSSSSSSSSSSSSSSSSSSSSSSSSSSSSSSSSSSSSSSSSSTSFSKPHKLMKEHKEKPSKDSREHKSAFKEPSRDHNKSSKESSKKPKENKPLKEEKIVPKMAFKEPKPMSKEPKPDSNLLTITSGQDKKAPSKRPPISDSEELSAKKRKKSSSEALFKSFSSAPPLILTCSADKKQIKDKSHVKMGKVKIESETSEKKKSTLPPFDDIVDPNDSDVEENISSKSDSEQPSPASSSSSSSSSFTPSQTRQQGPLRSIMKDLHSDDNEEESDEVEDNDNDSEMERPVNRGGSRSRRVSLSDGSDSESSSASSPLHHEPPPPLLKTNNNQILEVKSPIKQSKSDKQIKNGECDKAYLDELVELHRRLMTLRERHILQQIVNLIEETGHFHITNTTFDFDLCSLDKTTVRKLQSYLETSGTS
# RAD52 anneal inh – RAD52 DNA annealing inhibitors, primary screen, biochemical, FRET, single point, set 2; DNA repair protein RAD52 homolog (Homo sapiens), P43351; recombinant RAD52 DNA annealing, FRET fluorescence; inhibition, % at 18.7 µM; actives 0.46% (n = 360,000); AID 651710, 2012;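 active = every replicate showing at least 50% inhibition; inconclusive = mean inhibition at least 50% but not in every replicate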
# A number is an active result; 0 = inactive; ? = inconclusive; - = no result given; ! = not confirmed by another sample.
SMILES,RAD54 branch,GSIS activator,S100A4 inh HTS,AF4-AF9 inh,RAD52 anneal inh
Cc1ccc(C(=O)N2CCN3C(=O)c4ccccc4C23c2ccccc2)cc1 (centres undefined),-,42,0,0,0
CCC(=O)Nc1ccc2c(c1)OC[C@H](C)N(Cc1ccccc1C(=O)O)C[C@H](C)[C@@H](OC)CN(C)C2=O,-,0,90,0,0
CC1(C)Cc2c(c(N3CCOCC3)nc3sc4c(NCC5CCCO5)nnnc4c23)CS1 (centres undefined),0,0,0,26,0
CC(C)NC(=O)NCC[C@H]1CC[C@H](NS(=O)(=O)c2ccc(Oc3ccccc3)cc2)[C@@H](CO)O1,0,0,0,0,0
Cc1ccc(C(=O)N/C(=C/c2ccc(Cl)cc2)C(=O)N2CCOCC2)cc1,0,50.5,0,0,0
CNC[C@H]1Oc2ccc(N)cc2C(=O)N(C)C[C@H]1C,-,0,-,-,-
Cc1nc2ccccc2c(=O)n1/N=C/c1ccc(N(C)C)cc1,0,67,-,-,-
O=C1c2ccccc2C2(c3ccccc3)N1CCN2C(=O)C(Cl)(Cl)Cl (centres undefined),0,0,0,0,0
C[C@H](NC(=O)C[C@H]1C[C@@H]2c3cc(NS(C)(=O)=O)ccc3O[C@@H]2[C@@H](CO)O1)c1ccccc1,0,0,0,0,0
COc1ccccc1C#Cc1ccc2c(c1)[C@H]1NCC[C@H]1[C@@H](CO)N2,-,0,0,0,54
CN1C(=O)NC(c2ccccc2[N+](=O)[O-])C2=C1CC(C)(C)CC2=O (centres undefined),-,0,0,0,0
COc1ccc(CN(C)C[C@@H]2Oc3ccc(NS(=O)(=O)c4ccccc4)cc3CC(=O)N([C@H](C)CO)C[C@H]2C)cc1,0,0,134.5,0,0
CNC[C@H]1Oc2cc(-c3cccnc3)ccc2S(=O)(=O)N([C@@H](C)CO)C[C@@H]1C,0,0,0,0,0
C=CCNc1sc(C(=O)C(C)(C)C)c(N)c1C#N,0,-,-,-,-
O=C(Nc1ccc(Br)cc1)c1cc2ccccn2n1,0,54,0,0,0
COc1ccc(CN(C)CC(O)COc2ccc(-c3ccccc3)cc2)cc1OC (centres undefined),0,0,0,0,0
C1=C2C[N+]3(CCCC3)CC2Cc2ccc3ccccc3c21 (centres undefined),54.1,0,0,-,0
Cc1ccc(NC(=O)CN2C(=O)N/C(=C/c3ccc(C)o3)C2=O)cc1,0,-,-,-,-
COc1ccc(-c2ccc3c(c2)[C@@H]2[C@@H](CCN2C(=O)C2CCC2)[C@H](CO)N3C)cc1,-,0,-,33,0
COc1ccc(Nc2ncnc3ccccc23)c(OC)c1,0,-,-,-,-
COc1ccc(S(=O)(=O)N[C@H]2CC[C@H](CCn3cc(C(C)C)nn3)O[C@H]2CO)cc1,0,0,0,0,0
OC[C@H]1[C@H](c2ccc(C#Cc3ccccc3F)cc2)[C@H]2CN(CC3CCOCC3)CCCCN21,0,0,0,0,0
COc1ccc(S(=O)(=O)CCc2nnc(NC(=O)c3cccs3)s2)cc1,0,-,-,-,-
CCc1cccc(NC(=O)C2CCCN2S(=O)(=O)c2ccc3c(c2)n(C)c(=O)c(=O)n3C)c1 (centres undefined),0,46,0,0,0
Fc1cccc(CN2C[C@@H]3N[C@H](C2)C3c2ccc(-c3ccccc3)cc2)c1 (some centres undefined),-,0,0,0,84!
COc1ccc(-c2nc(-c3ccccc3)ncc2S(C)(=O)=O)cc1,-,0,0,0,0
CN1C(=O)c2cc(NC(=O)Nc3ccc(Cl)cc3)ccc2OC[C@@H]2O[C@@H](CC(=O)NCCN3CCCCC3)CC[C@H]21,0,0,0,0,53
COc1ccc(CN(C)C[C@H]2OCCCC[C@@H](C)Oc3ccc(NS(=O)(=O)c4ccc(Cl)cc4)cc3C(=O)N([C@@H](C)CO)C[C@@H]2C)cc1,0,0,0,0,51
COc1ccc2c3c(n(C)c2c1)[C@H](CO)N(C(=O)Nc1ccc(F)cc1)CC31CCN(Cc2ccccc2F)CC1,-,0,0,0,55
